Measured values: ChEMBL document CHEMBL4616681, “Discovery of 3-Pyridyl Isoindolin-1-one Derivatives as Potent, Selective, and Orally Active Aldosterone Synthase (CYP11B2) Inhibitors” (J Med Chem, 2020)

How the values were obtained:
[1] = biological target: T1, Cytochrome P450 11B1, mitochondrial (Homo sapiens, UniProt P15538); experiment: Inhibition of human CYP11B1 expressed in human renal leiomyoblastoma cells harboring FDXR/FDX using 1-deoxycortisol as substrate by HTRF assay; assay type: ADME, cell-based
T1 sequence (P15538 whole entry): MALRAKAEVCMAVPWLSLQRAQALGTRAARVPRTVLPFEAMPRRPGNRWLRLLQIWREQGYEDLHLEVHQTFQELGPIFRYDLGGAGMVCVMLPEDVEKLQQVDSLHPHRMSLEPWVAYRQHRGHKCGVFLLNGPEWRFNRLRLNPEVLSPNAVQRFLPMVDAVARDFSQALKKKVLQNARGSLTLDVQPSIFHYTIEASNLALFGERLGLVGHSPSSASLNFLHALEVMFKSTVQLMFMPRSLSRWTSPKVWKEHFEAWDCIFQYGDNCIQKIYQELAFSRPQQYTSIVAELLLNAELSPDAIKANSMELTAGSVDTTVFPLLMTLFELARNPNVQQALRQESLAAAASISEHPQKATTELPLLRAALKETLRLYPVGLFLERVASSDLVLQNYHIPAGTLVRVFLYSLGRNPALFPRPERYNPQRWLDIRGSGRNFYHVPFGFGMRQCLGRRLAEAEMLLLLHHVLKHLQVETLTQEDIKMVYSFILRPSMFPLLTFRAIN
Outline: (§1)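 Cells with endogenous FDXR/FDX and no detectable CYP11B activity, stably transfected (CMV promoter, neomycin selection, G-418 400 µg/mL) with CYP11B1 or CYP11B2 of the named species. Assayed in DMEM/F12 with 2.5% charcoal-treated FCS. Substrate 1 µM 11-deoxycorticosterone (B2) or 11-deoxycortisol (B1), 16 hr. Aldosterone or cortisol in supernatant measured by HTRF. IC50 from 4-parameter MMF fit; selectivity factor is the B1/B2 IC50 ratio.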

[2] = Selectivity ratio of IC50 for human CYP11B1 expressed in human renal leiomyoblastoma cells harboring FDXR/FDX to IC50 for human CYP11B2 expressed in human renal leiomyoblastoma cells harboring FDXR/FDX; assay type: cell-based; outline: as §1
[3] = biological target: T2, Cytochrome P450 11B2, mitochondrial (Homo sapiens, UniProt P19099); experiment: Inhibition of human CYP11B2 expressed in human renal leiomyoblastoma cells harboring FDXR/FDX using 1-deoxycorticosterone as substrate by HTRF assay; assay type: cell-based; outline: as §1
T2 sequence (P19099 whole entry): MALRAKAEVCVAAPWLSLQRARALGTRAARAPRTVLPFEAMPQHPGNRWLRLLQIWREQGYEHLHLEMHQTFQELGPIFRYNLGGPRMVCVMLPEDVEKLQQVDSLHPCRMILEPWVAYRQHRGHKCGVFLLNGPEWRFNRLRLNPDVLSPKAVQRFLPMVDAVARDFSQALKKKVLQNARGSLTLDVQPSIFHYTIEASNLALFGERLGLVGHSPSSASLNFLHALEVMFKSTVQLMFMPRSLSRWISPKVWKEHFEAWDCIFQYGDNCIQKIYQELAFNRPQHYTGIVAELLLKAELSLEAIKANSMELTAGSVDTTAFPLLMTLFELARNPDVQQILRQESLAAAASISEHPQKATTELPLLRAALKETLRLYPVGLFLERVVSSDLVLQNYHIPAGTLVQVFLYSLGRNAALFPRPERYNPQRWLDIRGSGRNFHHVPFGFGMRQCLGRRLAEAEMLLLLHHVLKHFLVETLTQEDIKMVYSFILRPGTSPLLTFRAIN

[4] = Intrinsic clearance in human liver microsomes preincubated for 10 mins followed by NADPH regenerating system addition and measured up to 30 mins by LC/MS-MS analysis; assay type: ADME, Microsome; conditions: read-out: CLH
Outline: (§2)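 Liver microsomes at 0.5 mg protein/mL in 100 mM potassium phosphate, pH 7.4. Compound preincubated 10 min at 37 °C. Intrinsic clearance scaled using the well-stirred liver model.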

[5] = Intrinsic clearance in rat liver microsomes preincubated for 10 mins followed by NADPH regenerating system addition and measured up to 30 mins by LC/MS-MS analysis; assay type: ADME, Microsome; outline: as §2
[6] = Inhibition of cynomolgus monkey CYP11B2 expressed in human G401 cells using 1-deoxycorticosterone as substrate by HTRF assay; assay type: cell-based, Macaca fascicularis; conditions: g-401; outline: as §1
[7] = Selectivity ratio of IC50 for cynomolgus monkey CYP11B1 expressed in human G401 cells to IC50 for cynomolgus monkey CYP11B2 expressed in human G401 cells; assay type: cell-based; outline: as §1
[8] = Intrinsic clearance in mouse liver microsomes preincubated for 10 mins followed by NADPH regenerating system addition and measured up to 30 mins by LC/MS-MS analysis; assay type: ADME, Microsome; outline: as §2

SMILES | IC50 [1] [nM] | Ratio IC50 [2] | IC50 [3] [nM] | predicted hepatic clearance [4] [mL/min/kg] | predicted hepatic clearance (CLH) [5] [mL/min/kg] | IC50 [6] [nM] | Ratio IC50 [7] | predicted hepatic clearance (CLH) [8] [mL/min/kg]
CS(=O)(=O)N[C@@H]1CCCc2c1cncc2N1CCc2cc(Cl)ccc2C1=O | 5150 | 68 | 76 | < 3.5 | < 20.2 | – | – | –
CCS(=O)(=O)N1CC2(CN(c3cncc(N4C(=O)c5ccc(Cl)cc5C4(C)C)c3)C2)C1 | – | 855 | 16 | – | 0.87 | 1 | 19700 | –
CC(=O)N[C@@H]1CCCc2c1cncc2N1CCc2cc(Cl)ccc2C1=O | 3920 | 73 | 54 | 4.3 | < 20.2 | – | – | –
Cc1cccnc1C(=O)NCc1cncc(N2C(=O)c3ccc(Cl)cc3C2(C)C)c1 | – | 89 | 9 | – | – | – | 191 | –
CC[C@@H]1c2cc(Cl)ccc2C(=O)N1c1cncc2c1CCC[C@H]2NC(C)=O | 334 | 48 | 7 | < 3.5 | – | – | – | < 20.2
CCC(=O)N[C@@H]1CCCc2c1cncc2N1C(=O)c2ccc(Cl)cc2[C@H]1CC | 10200 | 114 | 90 | < 3.5 | – | – | – | 44.9
CC(=O)NCc1cncc(N2C(=O)c3ccc(Cl)cc3C2(C)C)c1 | – | 47 | 59 | – | – | 14 | 333 | –
CCC(=O)N[C@@H]1CCCc2c1cncc2N1C(=O)c2ccc(Cl)cc2[C@@H]1CC | 345 | 29 | 12 | < 3.5 | – | – | – | < 20.2
CC(=O)N[C@@H]1CCCc2c1cncc2N1Cc2cc(Cl)ccc2C1=O | 2330 | 53 | 44 | < 3.5 | – | – | – | < 20.2
CC1(C)c2cc(Cl)ccc2C(=O)N1c1cncc(CNS(C)(=O)=O)c1 | – | 49 | 33 | – | – | 10 | 179 | –
CCC1c2cc(Cl)ccc2C(=O)N1c1cccnc1 (stereo not drawn) | 3340 | 28 | 121 | 6.6 | – | – | – | 65.9
CCS(=O)(=O)N[C@@H]1CCCc2c1cncc2N1Cc2cc(Cl)ccc2C1=O | 1790 | 45 | 40 | < 3.5 | – | – | – | 27
CC(=O)N[C@@H]1CCCc2c1cncc2N1C(=O)c2ccc(Cl)cc2[C@@H]1C | 81 | 20 | 4 | < 3.5 | – | – | – | < 20.2
CC(=O)N[C@@H]1CCCc2c1cncc2N1C(=O)c2ccc(Cl)cc2[C@H]1C | 5140 | 40 | 130 | < 3.5 | – | – | – | 43.5
CC[C@H]1c2cc(Cl)ccc2C(=O)N1c1cncc2c1CCC[C@H]2NC(C)=O | 3630 | 37 | 97 | < 3.5 | – | – | – | < 20.2
CCC(=O)N[C@@H]1CCCc2c1cncc2N1C(=O)c2ccc(Cl)cc2[C@@H]1C | 414 | 69 | 6 | < 3.5 | – | – | – | < 20.2
CC(=O)N1CCC(Oc2cncc(N3C(=O)c4ccc(Cl)cc4C3(C)C)c2)CC1 | – | 61 | 4 | – | – | 2 | 225 | –
CCC(=O)N[C@@H]1CCCc2c1cncc2N1C(=O)c2ccc(Cl)cc2[C@H]1C | 9410 | 143 | 66 | < 3.5 | – | – | – | 45.6
CC(=O)N1CC[C@H](Oc2cncc(N3C(=O)c4ccc(Cl)cc4C3(C)C)c2)C1 | – | 81 | 7 | – | – | 5 | 193 | –
CC(=O)N1CCN(c2cncc(N3C(=O)c4ccc(Cl)cc4C3(C)C)c2)CC1 | – | 80 | 9 | – | 17.7 | 3 | 236 | –
CC(=O)N1CC[C@@H](Oc2cncc(N3C(=O)c4ccc(Cl)cc4C3(C)C)c2)C1 | – | 113 | 11 | – | – | 7 | 643 | –
CS(=O)(=O)N[C@@H]1CCCc2c1cncc2N1Cc2cc(Cl)ccc2C1=O | 9350 | 9 | 998 | < 3.5 | – | – | – | < 20.2
CC(=O)N1CC2(C1)CN(c1cncc(N3C(=O)c4ccc(Cl)cc4C3(C)C)c1)C2 | – | 640 | 23 | – | 3.71 | – | – | –
C[C@@H](NS(C)(=O)=O)c1cncc(N2C(=O)c3ccc(Cl)cc3C2(C)C)c1 | – | 71 | 8 | – | – | 4 | 93 | –
CCC(=O)N[C@@H]1CCCc2c1cncc2N1CCc2cc(Cl)ccc2C1=O | 3330 | – | 119 | < 3.5 | < 20.2 | – | – | –
CC(=O)N1CCC(c2cncc(N3C(=O)c4ccc(Cl)cc4C3(C)C)c2)CC1 | – | 77 | 5 | – | – | 2 | 466 | –
